According to ChEMBL document CHEMBL4673214, “Synthesis and antibacterial bioactivities of cationic deacetyl linezolid amphiphiles” (Eur J Med Chem, 2018):

Key:
Staphylococcus aureus [1] = assay: Antibiofilm activity against Staphylococcus aureus ATCC 29213 assessed as inhibition of biofilm formation incubated for 24 hrs by crystal violet staining assay; assay type: functional
How it was run: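 Twofold serial dilutions in MHB received 1:1000-diluted exponential-phase bacteria and were incubated 24 h at 37 °C. Wells were rinsed, stained with 0.1% crystal violet for 10 min and dissolved in ethanol, and OD540 was read. MBIC80 was the concentration inhibiting 80% of biofilm formation versus untreated wells, taken from dose-response curves.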

Escherichia coli = assay: Antibiofilm activity against 72 hrs preformed biofilm of Escherichia coli ATCC 25922 assessed as biofilm viability at 2 ug/ml incubated for 24 hrs by […] (reference value: 16.1 log10CFU); assay type: functional; conditions: dose 2 µg/ml
How it was run: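 E. coli from mid-log phase was diluted to ~10^5 CFU/mL in M9 medium with 0.02% casamino acids and 0.5% glycerol and formed biofilm without shaking for 72 h. Wells were PBS-washed, then treated with 2-128 µg/mL for 24 h at 37 °C; medium-only wells served as control. Cells were released with trypsin-EDTA and plated as tenfold dilutions. Viability was given as log10 CFU/well.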

Staphylococcus aureus [2] = assay: Antibiofilm activity against 24 hrs preformed biofilm of Staphylococcus aureus ATCC 29213 assessed as biofilm viability at 32 ug/ml incubated for 24 hrs by crystal violet staining analysis (reference value: 18.9 1og10CFU); assay type: functional; conditions: dose 32 µg/ml
[3] = Selectivity index, ratio of HC50 for Sheep erythrocytes to MIC for Escherichia coli ATCC 25922; assay type: toxicity

SMILES: CCCCCCCCCCCN(C[C@H]1CN(c2ccc(N3CCOCC3)c(F)c2)C(=O)O1)C(=O)[C@@H](N)CCCCN.Cl.Cl
- MBIC80 (Staphylococcus aureus [1]): 25.9 µg/mL
- MBIC90 (Staphylococcus aureus [1]): 34.1 µg/mL
- Activity (Escherichia coli): 10.2 log10CFU
- Activity (Staphylococcus aureus [2]): 7.5 log10CFU
- selectivity ratio [3]: 12.5
